According to ChEMBL document CHEMBL1157311, “Aurilides B and C, cancer cell toxins from a Papua New Guinea collection of the marine cyanobacterium Lyngbya majuscula” (2006):

What was measured:
U-251 = test: Growth inhibition of human U251 cells; type: functional
NCI-H460 [1] = test: Cytotoxicity against human NCI-H460 cells after 48 hrs by MTT assay; type: functional; conditions: NCI-H460, 48 h, read-out: LC50 (the source's name)
Procedure, shortened: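 Cells seeded at 6000/well and grown 24 h, then given test chemicals dissolved in DMSO and diluted in serum-free medium (DMSO under 0.5% final). Viability read by MTT reduction after 48 h exposure; LC50 reported. Method follows Alley et al.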

SF-295 = test: Growth inhibition of human SF295 cells; type: functional
COLO 205 = test: Growth inhibition of human COLO205 cells; type: functional
SK-MEL-2 = test: Growth inhibition of human SK-MEL-2 cells; type: functional
SF-268 = test: Growth inhibition of human SF268 cells; type: functional
HCC 2998 = test: Growth inhibition of human HCC2998 cells; type: functional
BT-549 = test: Growth inhibition of human BT549 cells; type: functional
KM12 = test: Growth inhibition of human KM12 cells; type: functional
ACHN = test: Growth inhibition of human ACHN cells; type: functional
SNB-75 = test: Growth inhibition of human SNB75 cells; type: functional
NCI-H322M = test: Growth inhibition of human NCI-H322M cells; type: functional
[2] = Growth inhibition of human HL60(TB) cells; type: functional, HL-60(TB)
CAKI-1 = test: Growth inhibition of human CAKI1 cells; type: functional
PC-3 = test: Growth inhibition of human PC3 cells; type: functional
HCT-116 = test: Growth inhibition of human HCT116 cells; type: functional
SW-620 = test: Growth inhibition of human SW620 cells; type: functional; conditions: read-out: pLC50 (the source's name) (converted)
MCF7 = test: Growth inhibition of human MCF7 cells; type: functional
MDA-MB-435 = test: Growth inhibition of human MDA-MB-435 cells; type: functional
HOP-62 = test: Growth inhibition of human HOP62 cells; type: functional
HOP-92 = test: Growth inhibition of human HOP92 cells; type: functional
SN12C = test: Growth inhibition of human SN12C cells; type: functional
DU-145 = test: Growth inhibition of human DU145 cells; type: functional
NCI-H522 = test: Growth inhibition of human NCI-H522 cells; type: functional
MOLT-4 = test: Growth inhibition of human MOLT4 cells; type: functional
NCI-H460 [3] = test: Growth inhibition of human NCI-H460 cells; type: functional; conditions: read-out: pLC50 (the source's name) (converted)
UO-31 = test: Growth inhibition of human UO31 cells; type: functional
NCI-H226 = test: Growth inhibition of human NCI-H226 cells; type: functional
786-0 = test: Growth inhibition of human 786-0 cells; type: functional
SK-OV-3 = test: Growth inhibition of human SKOV3 cells; type: functional
[4] = read-out: pLC50 (the source's name) (converted)

CC/C=C(\C)[C@H]1OC(=O)[C@H](C)N(C)C(=O)[C@H](C(C)C)NC(=O)CN(C)C(=O)[C@H]([C@H](C)CC)N(C)C(=O)[C@H](C(C)C)NC(=O)[C@@H]([C@@H](C)CC)OC(=O)/C(C)=C/C[C@H](O)[C@@H]1C [AURILIDE B]
GI50 (U-251): < 10 nM | TGI (U-251; read-out: pTGI): < 10 nM | CC50 (NCI-H460 [1]): 40 nM | GI50 (SF-295): < 10 nM | CC50 (SF-295; [4]): > 100000 nM | TGI (SF-295; read-out: pTGI): < 10 nM | GI50 (COLO 205): < 10 nM | CC50 (COLO 205; [4]): > 100000 nM | TGI (COLO 205; read-out: pTGI): > 100000 nM | GI50 (SK-MEL-2): < 10 nM | CC50 (SK-MEL-2; [4]): > 100000 nM | TGI (SK-MEL-2; read-out: pTGI): < 10 nM | GI50 (SF-268): < 10 nM | CC50 (SF-268; [4]): 794 nM | GI50 (HCC 2998): < 10 nM | CC50 (HCC 2998; [4]): < 10 nM | TGI (HCC 2998; read-out: pTGI): < 10 nM | GI50 (BT-549): < 10 nM | GI50 (KM12): < 10 nM | CC50 (KM12; [4]): > 100000 nM | TGI (KM12; read-out: pTGI): > 100000 nM | GI50 (ACHN): < 10 nM | CC50 (ACHN; [4]): > 100000 nM | CC50 (SNB-75; [4]): 83200 nM | TGI (SNB-75; read-out: pTGI): < 10 nM | GI50 (NCI-H322M): < 10 nM | TGI (NCI-H322M; read-out: pTGI): < 10 nM | GI50 ([2]; HL-60): < 10 nM | CC50 ([2]; HL-60, read-out: pLC50 (the source's name) (converted)): < 10 nM | TGI ([2]; HL-60, read-out: pTGI): < 10 nM | GI50 (CAKI-1): < 10 nM | TGI (CAKI-1; read-out: pTGI): < 10 nM | GI50 (PC-3): < 10 nM | CC50 (PC-3; [4]): < 10 nM | TGI (PC-3; read-out: pTGI): < 10 nM | GI50 (HCT-116): < 10 nM | CC50 (HCT-116; [4]): < 10 nM | TGI (HCT-116; read-out: pTGI): < 10 nM | CC50 (SW-620): > 100000 nM | GI50 (MCF7): < 10 nM | CC50 (MCF7; [4]): > 100000 nM | TGI (MCF7; read-out: pTGI (converted)): 19100 nM | GI50 (MDA-MB-435): < 10 nM | TGI (MDA-MB-435; read-out: pTGI): < 10 nM | GI50 (HOP-62): < 10 nM | CC50 (HOP-62; [4]): < 10 nM | TGI (HOP-62; read-out: pTGI): < 10 nM | GI50 (HOP-92): < 10 nM | CC50 (HOP-92; [4]): 58900 nM | TGI (HOP-92; read-out: pTGI): < 10 nM | GI50 (SN12C): < 10 nM | GI50 (DU-145): < 10 nM | CC50 (DU-145; [4]): < 10 nM | TGI (DU-145; read-out: pTGI): < 10 nM | GI50 (NCI-H522): < 10 nM | CC50 (NCI-H522; [4]): > 100000 nM | TGI (NCI-H522; read-out: pTGI): < 10 nM | GI50 (MOLT-4): < 10 nM | CC50 (MOLT-4; [4]): < 10 nM | TGI (MOLT-4; read-out: pTGI): < 10 nM | CC50 (NCI-H460 [3]): 77600 nM | GI50 (UO-31): < 10 nM | CC50 (UO-31; [4]): < 10 nM | TGI (UO-31; read-out: pTGI): < 10 nM | GI50 (NCI-H226): < 10 nM | CC50 (NCI-H226; [4]): < 10 nM | TGI (NCI-H226; read-out: pTGI): < 10 nM | GI50 (786-0): < 10 nM | CC50 (786-0; [4]): < 10 nM | TGI (786-0; read-out: pTGI): < 10 nM | GI50 (SK-OV-3): < 10 nM | CC50 (SK-OV-3; [4]): 38900 nM
